The entries come from a sample that favours hits as a whole.
PKD1 inh: inhibitors of human PKD1 kinase, biochemical, fluorescence polarization; 200,000 tested, 0.056% active; inhibition, % (concentration not given with the values); AID 797, 2007; PKD1 kinase fluorescence polarization assay
Avidin fluor: green autofluorescence of compounds with avidin beads – biophysical, 488/530 nm, flow cytometry, artefact control, profiling panel. compound fluorescence 488/530 nm; hits give high values. fluorescence (KMESF) at 10 µM. 220,000 tested, 0.38% active; in the data active = fluorescence above about 47
ABCB1 block: ABCB1 efflux pump inhibitors, primary screen, cell-based, multiplex, flow cytometry, ABCG2 counter-screen; AID 1326, 2008; 190,000 tested, 0.067% active; ATP-dependent translocase ABCB1 (Homo sapiens), P08183; inhibition, % at 6.6 µM; CCRF-Adr cells, JC-1 efflux; in the data active = inhibition above about 40%;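 note: 0% = vehicle and 100% = reference inhibitor; higher value means more JC-1 retained so stronger ABCB1 efflux block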
Target sequence (P08183 whole entry, looked up): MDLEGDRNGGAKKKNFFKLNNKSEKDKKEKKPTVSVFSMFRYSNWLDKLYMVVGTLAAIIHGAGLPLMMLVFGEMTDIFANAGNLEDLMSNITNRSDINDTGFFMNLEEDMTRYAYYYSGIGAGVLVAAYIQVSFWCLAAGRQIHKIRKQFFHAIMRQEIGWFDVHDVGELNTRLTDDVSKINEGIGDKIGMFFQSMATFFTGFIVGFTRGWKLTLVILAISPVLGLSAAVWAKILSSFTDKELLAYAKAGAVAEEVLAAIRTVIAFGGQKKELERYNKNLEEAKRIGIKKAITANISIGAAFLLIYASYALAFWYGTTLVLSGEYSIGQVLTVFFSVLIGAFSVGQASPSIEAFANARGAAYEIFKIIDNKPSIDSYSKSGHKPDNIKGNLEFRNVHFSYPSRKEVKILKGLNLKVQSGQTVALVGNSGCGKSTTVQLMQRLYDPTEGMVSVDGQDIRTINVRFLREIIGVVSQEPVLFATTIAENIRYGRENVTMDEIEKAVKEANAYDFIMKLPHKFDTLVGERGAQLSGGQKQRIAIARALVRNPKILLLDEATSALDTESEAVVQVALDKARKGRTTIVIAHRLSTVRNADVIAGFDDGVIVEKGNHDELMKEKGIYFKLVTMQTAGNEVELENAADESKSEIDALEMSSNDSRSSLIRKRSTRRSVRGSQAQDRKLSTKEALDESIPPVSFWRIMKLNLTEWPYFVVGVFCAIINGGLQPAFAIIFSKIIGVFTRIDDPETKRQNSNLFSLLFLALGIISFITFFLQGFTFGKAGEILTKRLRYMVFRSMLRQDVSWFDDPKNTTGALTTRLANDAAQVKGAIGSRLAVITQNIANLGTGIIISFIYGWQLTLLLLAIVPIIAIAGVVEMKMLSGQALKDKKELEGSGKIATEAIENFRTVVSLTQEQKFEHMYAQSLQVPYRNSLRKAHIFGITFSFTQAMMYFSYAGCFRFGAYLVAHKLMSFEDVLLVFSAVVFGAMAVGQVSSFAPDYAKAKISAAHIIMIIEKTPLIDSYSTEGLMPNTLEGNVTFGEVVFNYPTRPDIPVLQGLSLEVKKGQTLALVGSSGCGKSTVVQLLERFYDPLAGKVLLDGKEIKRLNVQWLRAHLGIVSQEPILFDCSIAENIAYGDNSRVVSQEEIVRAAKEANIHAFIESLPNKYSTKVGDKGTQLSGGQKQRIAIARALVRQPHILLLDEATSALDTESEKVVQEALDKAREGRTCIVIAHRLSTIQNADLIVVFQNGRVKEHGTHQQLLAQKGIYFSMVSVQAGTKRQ
L major viab: Leishmania major promastigote growth inhibition, primary screen. inhibition, % at 10 µM. 200,000 tested, 9% active. Leishmania major promastigotes, resazurin fluorescence viability. AID 1063, 2008;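 note: promastigotes grown with compound for 44 hours at 28 °C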
ABCG2 block: ABCG2 efflux pump inhibitors, primary screen, multiplex with ABCB1, IgMXP3 cells, flow cytometry; Broad substrate specificity ATP-binding cassette transporter ABCG2 (Homo sapiens), Q9UNQ0; JC-1 efflux; inhibition, % at 6.6 µM; 190,000 tested, 0.1% active; AID 1325, 2008;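 active = inhibition above 80%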;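 note: 0% = DMSO and 100% = nicardipine control wells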
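Incubation: cells with compound and JC-1, 10 min at 25 °C, rotating, no wash / Test system: IgMXP3 (ABCG2) plus far-red-tagged CCRF-Adr (ABCB1) cells / Compound dosing: one concentration, 6.6 µM final / Also added: JC-1 fluorescent substrate / Evaluation: efflux inhibition in percent versus controls / Detection: flow cytometry, 530 nm JC-1 signal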
GSH fluor: compound fluorescence on glutathione beads, profiling panel, artefact control, biophysical, 488/530 nm, flow cytometry; GSH beads flow cytometry, compound fluorescence 488/530 nm; hits give high values; fluorescence (KMESF) at 10 µM; 190,000 tested, 0.25% active; in the data active = fluorescence above about 89;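 note: glutathione beads carrying GST-tagged Bcl family fusion proteins plus one bare bead set; values are compound well signal with DMSO vehicle wells as background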
* = called active by the depositor; · = no result given. Cut-off read from the data, not from the text of the source, unless noted: active = inhibition above about 50%; inactive = the rest.

SMILES | PKD1 inh | Avidin fluor | ABCB1 block | L major viab | ABCG2 block | GSH fluor
COc1ccccc1OCCC(=O)Nc1cccc(S(=O)(=O)N2CCCCC2)c1 | -1 | 5 | 1 | 5 | 10 | 12
CC(NC(=O)c1cccs1)C(c1cccs1)N1CCOCC1 (centres undefined) | -10 | 5 | 0 | -4 | 0 | 37
CCN(CC)CCNCc1cc(Cl)ccc1OCc1ccccc1F | 2 | 9 | 0 | 99* | -6 | 19
O=C(/C=C/c1cccc(O)c1)c1ccc(N2CCOCC2)cc1 | · | 7 | · | · | · | ·
CCOC(=O)c1c(-c2cccc([N+](=O)[O-])c2)csc1NC(=O)C1CCCCC1 | -5 | 4 | 1 | -2 | 10 | 166*
CC(C)c1cccc(C(C)C)c1NC(=O)CNCc1ccccc1F | -12 | 13 | 1 | 60* | 9 | 7
O=c1[nH][nH]c(C(F)(F)F)c1C=Nc1ccccc1 | -13 | 25 | 0 | -3 | 1 | 17
COc1ccc(NC(=O)CC2C(=O)NCCN2C(=O)c2ccc(N(C)C)cc2)cc1 (centres undefined) | · | 7 | · | · | · | ·
CCCN(Cc1nnc(-c2ccccc2Cl)o1)C(=O)c1cc([N+](=O)[O-])cc([N+](=O)[O-])c1 | -2 | 7 | 3 | 98* | 22 | 20
CCCCN(CCCC)S(=O)(=O)c1ccc(C(=O)Nc2nnc(COC)o2)cc1 | -13 | 20 | 1 | -7 | 6 | 31
COc1cccc(-c2nnc(NC(=O)c3ccc4ncsc4c3)o2)c1 | 8 | 8 | 0 | 82* | -1 | 4
O=C(CN1CCN(c2ccccc2)CC1)Nc1cccc(C(F)(F)F)c1 | -6 | 6 | -2 | -4 | -4 | 38
CC(C)C1CC(O)(C2(O)CCCCC2)ON1 (centres undefined) | 2 | 12 | 0 | -5 | 1 | 75
C=CCNc1oc(-c2cccs2)nc1S(=O)(=O)c1ccccc1 | 0 | 10 | 1 | 96* | 4 | 19
Nc1ccc(-c2nc3ccc([N+](=O)[O-])cc3[nH]2)cc1 | -6 | 8 | 0 | 83* | 1 | 4
CCCCCC/C(=N/O)c1ccccn1 | -8 | 12 | 0 | 91* | 2 | 80
CC(C)(C)c1ccc(CCC2OCC(C[N+]3(C)CCOCC3)O2)cc1 (centres undefined) | · | 2 | · | · | · | ·
C=CCn1c(SCC(=O)NC2CCCCC2)nnc1C1CCCCC1 | -5 | 60* | 1 | -3 | 2 | 12
O=C(Nc1ccc2c(c1)OCCO2)c1ccc(Br)s1 | 2 | 16 | -1 | 54* | 2 | 9
Cc1cccc(N(CC(=O)NCCSc2ccccn2)S(=O)(=O)c2ccccc2)c1 | -3 | 19 | 2 | 57* | 2 | 13
Cc1[nH]c2ccccc2c1CCN(Cc1cccnc1)C(=S)Nc1ccc(F)cc1 | -3 | 25 | 1 | 100* | 3 | 11
C/C(=N/NC(=O)c1cn(-c2cccc(C)n2)cn1)c1ccc(C)cc1 | -10 | 12 | -1 | 77* | -5 | 34
CCc1ccc(NC(=O)CCn2ccnc2C)cc1 | -6 | 33 | 1 | 0 | 4 | 23
O=C(NCCc1c[nH]c2ccccc12)c1cc2sccc2n1Cc1ccccc1 | -3 | 7 | 1 | 100* | 3 | 54
O=C(Nc1ccc2c(c1)OCO2)c1cnn2c(C(F)(F)F)cc(-c3ccco3)nc12 | 4 | 20 | 3 | 16 | 14 | 11
SMILES | PKD1 inh | Avidin fluor | ABCB1 block | L major viab | ABCG2 block | GSH fluor
O=C(Nc1nc2cc(Cl)ccc2s1)C1CCCN(S(=O)(=O)c2cccc3cccnc23)C1 (centres undefined) | -17 | 3 | 0 | 38 | 1 | 25
O=C(Nc1ccccc1F)C(=Cc1sc(N2CCOCC2)nc1-c1ccccc1)C(=O)Nc1ccccc1F | -2 | 12 | 1 | 53* | -2 | 13
Oc1ccc(N=Nc2cccc(C(F)(F)F)c2)cc1C=Nc1ccc(N2CCOCC2)cc1 | -3 | 14 | 2 | 91* | 10 | 5
CC(NC(=O)COC(=O)[C@@H]1CCCN1S(=O)(=O)c1ccccc1F)C12CC3CC(CC(C3)C1)C2 (some centres undefined) | 3 | 14 | 1 | 96* | 0 | 9
Cc1cccc(C(=O)NNC2=C(C(=O)C(F)(F)F)CCC2)c1O | -2 | 25 | -1 | 24 | 3 | 23
CC(=O)N1c2ccccc2NC2=C(C(=O)CCC2)C1c1cccnc1 (centres undefined) | -6 | 49* | 2 | -3 | 14 | 19
CCc1ccc(OCC(O)CN2CCN(c3ccccc3)CC2)cc1 (centres undefined) | -4 | 7 | 1 | 94* | 1 | 14
COc1ccccc1NC(=O)c1cccc(NC(=O)c2ccco2)c1 | -3 | 9 | 0 | 88* | 1 | 19
Cc1nc2ccccc2nc1CN1CCN(Cc2ccc(F)c(F)c2)C(CCO)C1 (centres undefined) | -10 | 1 | 0 | 5 | 1 | 13
N/C(=N\OC(=O)/C=C/c1ccccc1Cl)c1ccccn1 | 5 | 10 | 0 | 2 | 12 | 20
COc1ccccc1C(=O)Nc1ccc(N2CCN(S(C)(=O)=O)CC2)cc1 | -4 | 13 | 0 | 56* | 13 | 30
O=C(COc1ccc2c(c1)CCC2)N1CCN(c2cccc(C(F)(F)F)c2)CC1 | 3 | 14 | 0 | 65* | -5 | 9
CC(C)N1C(=O)S/C(=C/c2ccc(Sc3nc4ccccc4[nH]3)o2)C1=O | -7 | 16 | · | 83* | 5 | 9
CC12CCCCC1(O)[N+](=O)C1=C(CCCC1)N2[O-] (centres undefined) | 1 | 11 | 0 | -7 | 0 | 25
COc1ccc(CN(CCN(C)C)Cc2ccccc2)c(OC)c1 | -11 | 15 | 1 | 100* | 4 | 8
Cc1ccc([N+](=O)[O-])cc1S(=O)(=O)NCCc1c(C)[nH]c2c(C)cccc12 | -9 | 12 | 0 | 66* | 4 | 6
Cc1ccc(NNC(=O)Nc2ccc(Cl)cc2)nn1 | · | 6 | · | · | · | ·
CNC(=O)NC1CCCc2ccccc21 (centres undefined) | -4 | 36 | 0 | -3 | 3 | 14
COc1ccccc1C(=O)NN1C(=O)/C(=C/c2cccn2C)SC1=S | · | 95* | · | · | · | ·
O=C(O)CCC1OC(=O)C(O)=C1c1ccccc1 (centres undefined) | · | 9 | · | · | · | ·
CCOC(=O)N1CCC(NC(=O)c2ccc(CNS(=O)(=O)c3ccc(F)cc3)cc2)CC1 | 1 | 61* | 0 | 0 | 2 | 21
CS(=O)(=O)c1nc(-c2ccc(Br)cc2)n[nH]1 | -4 | 15 | 0 | -6 | 0 | 10
COc1ccc(C(=O)COc2ccc(NC(C)=O)cc2)cc1 | 4 | 9 | 0 | -4 | 1 | 20
COc1cc(-c2nnc(NC(=O)c3ccc(S(=O)(=O)N4CCOCC4)cc3)o2)cc(OC)c1OC | 1 | 10 | -1 | -1 | 0 | 13

Screening results: PubChem BioAssay, several laboratories
